Molecules are shown by their SMILES. pIC50: −log10 of the molar value.

The test system of one assay is Pseudomonas aeruginosa. Put plainly: Antibacterial activity against […], MexXY, MeyZ efflux pump- knock out Pseudomonas aeruginosa PAO280. The class given is functional.
Take `Cl.Cn1c(=O)[nH]c2ncc(-c3cccc(C(=O)NCCCc4ccc(CN)cc4)c3)cc21`: the minimal inhibitory concentration (MIC) – broadly, the lowest concentration that inhibits growth of the organism – is greater than 256 µg/mL.

In turn, `Cn1c(=O)[nH]c2ncc(-c3cccc(C(=O)NCCO)c3)cc21` returned a minimum inhibitory concentration (MIC) greater than 256 µg/mL.

On to `Cn1c(=O)[nH]c2ncc(-c3cccc(C(=O)NCc4nc5ccccc5[nH]4)c3)cc21`, for which the MIC is greater than 256 µg/mL.

In turn, `Cl.Cn1c(=O)[nH]c2ncc(-c3cccc(C(=O)NCCN)c3)cc21` came in with an MIC greater than 256 µg/mL.

`Cn1c(=O)[nH]c2ncc(-c3cccc(C(=O)NCCCc4ccc(C(=O)O)cc4)c3)cc21` yielded an MIC greater than 256 µg/mL.

The compound `Cl.Cn1c(=O)[nH]c2ncc(-c3cccc(CN)c3)cc21` yielded an MIC greater than 256 µg/mL.

`Cn1c(=O)[nH]c2ncc(-c3cccc(C(=O)NCc4ccccc4)c3)cc21` returned an MIC greater than 256 µg/mL.

As for `Cn1c(=O)[nH]c2ncc(-c3cccc(C(=O)NCCCc4ccccc4C(=O)O)c3)cc21`, the MIC was greater than 256 µg/mL.

Turning to `Cn1c(=O)[nH]c2ncc(-c3cccc(N)c3)cc21`, the minimum inhibitory concentration (MIC) is greater than 256 µg/mL.

The compound `Cc1cn([C@H]2C[C@H](O)[C@@H](CF)O2)c(=O)[nH]c1=O` came in with an MIC greater than 256 µg/mL.

The compound `Cn1c(=O)[nH]c2ncc(-c3cccc(C(=O)NC(CCc4ccccc4)C(=O)O)c3)cc21` (racemic) returned an MIC greater than 256 µg/mL.

`CNC(=O)c1cccc(-c2cnc3[nH]c(=O)n(C)c3c2)c1` yielded an MIC greater than 256 µg/mL.

On to `Cn1c(=O)[nH]c2ncc(-c3ccccc3)cc21`, for which the MIC is greater than 256 µg/mL.

`Cn1c(=O)[nH]c2ncc(-c3cccc(C(=O)NCCCc4c[nH]c5ccccc45)c3)cc21` gave a minimum inhibitory concentration (MIC) greater than 256 µg/mL.

Consider `COC(=O)c1ccccc1CCCNC(=O)c1cccc(-c2cnc3[nH]c(=O)n(C)c3c2)c1`, for which the MIC is greater than 256 µg/mL.

For the compound `Cn1c(=O)[nH]c2ncc(-c3cccc(C(=O)NCCC(=O)O)c3)cc21`, the MIC was greater than 256 µg/mL.

With `Cn1c(=O)[nH]c2ncc(-c3cccc(C(=O)NCC#N)c3)cc21`, the minimum inhibitory concentration (MIC) was greater than 256 µg/mL.

Take `Cn1c(=O)[nH]c2ncc(-c3cccc(C#N)c3)cc21`: the MIC was greater than 256 µg/mL.

In turn, `Cn1c(=O)[nH]c2ncc(-c3cccc(C(=O)NCCc4ccccc4)c3)cc21` gave an MIC greater than 256 µg/mL.

Regarding `Cn1c(=O)[nH]c2ncc(-c3cccc(C(=O)NCCc4nc5ccccc5[nH]4)c3)cc21`, the MIC was greater than 256 µg/mL.

For `Cn1c(=O)[nH]c2ncc(-c3cccc(C(=O)NCCS(=O)(=O)O)c3)cc21`, the MIC was greater than 256 µg/mL.

`Cn1c(=O)[nH]c2ncc(-c3cccc(C(=O)NCC(=O)O)c3)cc21` displayed an MIC greater than 256 µg/mL.

`Cn1c(=O)[nH]c2ncc(-c3cccc(C(=O)NCCCC4CCCC4)c3)cc21` had an MIC greater than 256 µg/mL.

On to `Cn1c(=O)[nH]c2ncc(-c3cccc(C(=O)NCc4ccccn4)c3)cc21`, for which the MIC is greater than 256 µg/mL.

The target in the next assay is T1, Thymidylate kinase (Homo sapiens) (UniProt P23919).
T1 sequence (whole entry): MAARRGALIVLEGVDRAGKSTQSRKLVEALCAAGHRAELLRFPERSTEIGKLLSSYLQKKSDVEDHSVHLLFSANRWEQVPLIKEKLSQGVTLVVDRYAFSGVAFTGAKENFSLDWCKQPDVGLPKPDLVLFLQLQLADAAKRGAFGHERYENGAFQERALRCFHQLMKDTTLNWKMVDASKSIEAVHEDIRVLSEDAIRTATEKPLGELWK
The assay is described as follows: Inhibition of human thymidylate kinase using dTMP as substrate at 200 uM after 30 mins by fluorescence analysis. The essentials:
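Inhibitor range 0.39–200 μM. Reaction runs 2 min at room temperature, then ADP-detection reagents for 30 min. Read-out is fluorescence at ex 485/em 535 nm. Percent inhibition is corrected using no-enzyme and 5 μM ADP interference controls.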
On to `Cn1c(=O)[nH]c2ncc(-c3ccccc3)cc21`, for which the inhibition (usually the change of the read-out against control, counted positive when it falls) is 17%.

The test system of a further assay is Pseudomonas aeruginosa. The assay is described as follows: Antibacterial activity against Pseudomonas aeruginosa PAO1. The class given is functional.
`Cl.Cn1c(=O)[nH]c2ncc(-c3cccc(C(=O)NCCCc4ccc(CN)cc4)c3)cc21` showed an MIC greater than 256 µg/mL.

For the compound `Cn1c(=O)[nH]c2ncc(-c3cccc(C(=O)NCCO)c3)cc21`, the MIC was greater than 256 µg/mL.

As for `Cn1c(=O)[nH]c2ncc(-c3cccc(C(=O)NCc4nc5ccccc5[nH]4)c3)cc21`, the MIC was greater than 256 µg/mL.

`Cl.Cn1c(=O)[nH]c2ncc(-c3cccc(C(=O)NCCN)c3)cc21` displayed an MIC greater than 256 µg/mL.

In the case of `Cn1c(=O)[nH]c2ncc(-c3cccc(C(=O)NCCCc4ccc(C(=O)O)cc4)c3)cc21`, the MIC was greater than 256 µg/mL.

Compound `Cl.Cn1c(=O)[nH]c2ncc(-c3cccc(CN)c3)cc21` displayed an MIC greater than 256 µg/mL.

With `Cn1c(=O)[nH]c2ncc(-c3cccc(C(=O)NCc4ccccc4)c3)cc21`, the MIC was greater than 256 µg/mL.

For `Cn1c(=O)[nH]c2ncc(-c3cccc(C(=O)NCCCc4ccccc4C(=O)O)c3)cc21`, the MIC is greater than 256 µg/mL.

For `Cn1c(=O)[nH]c2ncc(-c3cccc(N)c3)cc21`, the MIC was greater than 256 µg/mL.

For `Cc1cn([C@H]2C[C@H](O)[C@@H](CF)O2)c(=O)[nH]c1=O`, the MIC was greater than 256 µg/mL.

On to `Cn1c(=O)[nH]c2ncc(-c3cccc(C(=O)NC(CCc4ccccc4)C(=O)O)c3)cc21` (racemic), for which the MIC was greater than 256 µg/mL.

`CNC(=O)c1cccc(-c2cnc3[nH]c(=O)n(C)c3c2)c1` registered an MIC greater than 256 µg/mL.

The compound `Cn1c(=O)[nH]c2ncc(-c3ccccc3)cc21` displayed an MIC greater than 256 µg/mL.

On to `Cn1c(=O)[nH]c2ncc(-c3cccc(C(=O)NCCCc4c[nH]c5ccccc45)c3)cc21`, for which the MIC is greater than 256 µg/mL.

In turn, `COC(=O)c1ccccc1CCCNC(=O)c1cccc(-c2cnc3[nH]c(=O)n(C)c3c2)c1` yielded an MIC greater than 256 µg/mL.

In turn, `Cn1c(=O)[nH]c2ncc(-c3cccc(C(=O)NCCC(=O)O)c3)cc21` gave an MIC greater than 256 µg/mL.

For the compound `Cn1c(=O)[nH]c2ncc(-c3cccc(C(=O)NCC#N)c3)cc21`, the MIC was greater than 256 µg/mL.

In turn, `Cn1c(=O)[nH]c2ncc(-c3cccc(C#N)c3)cc21` displayed an MIC greater than 256 µg/mL.

Consider `Cn1c(=O)[nH]c2ncc(-c3cccc(C(=O)NCCc4ccccc4)c3)cc21`, for which the MIC is greater than 256 µg/mL.

Take `Cn1c(=O)[nH]c2ncc(-c3cccc(C(=O)NCCc4nc5ccccc5[nH]4)c3)cc21`: the MIC was greater than 256 µg/mL.

For `Cn1c(=O)[nH]c2ncc(-c3cccc(C(=O)NCCS(=O)(=O)O)c3)cc21`, the minimum inhibitory concentration (MIC) is greater than 256 µg/mL.

The compound `Cn1c(=O)[nH]c2ncc(-c3cccc(C(=O)NCC(=O)O)c3)cc21` displayed an MIC greater than 256 µg/mL.

`Cn1c(=O)[nH]c2ncc(-c3cccc(C(=O)NCCCC4CCCC4)c3)cc21` gave an MIC greater than 256 µg/mL.

Consider `Cn1c(=O)[nH]c2ncc(-c3cccc(C(=O)NCc4ccccn4)c3)cc21`, for which the minimum inhibitory concentration (MIC) is greater than 256 µg/mL.

For the next assay, the target named is T2, Thymidylate kinase (Homo sapiens, UniProt P23919).
T2 sequence (P23919 whole entry): T1 sequence (whole entry)
Put plainly: Inhibition of human thymidylate kinase using dTMP as substrate after 30 mins by fluorescence analysis.
Regarding `Cn1c(=O)[nH]c2ncc(-c3ccccc3)cc21`, the pIC50 (commonly the IC50 on a negative log10 scale, so that one unit is a factor of ten) is less than 3.70.

Tested on in a further assay: not listed separately
The assay is described as follows: Inhibition of Pseudomonas aeruginosa thymidylate kinase expressed in Escherichia coli BL21 (DE3) cells assessed as phosphorylation of dTMP to dTDP after 20 mins by spectrophotometric analysis. The essentials: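 PaTMK from pET15b in E. coli BL21 DE3, purified by HisTrap and Superdex 200, used at 40 nM. dTDP formation was coupled via PK/LDH/NDP kinase to NADH oxidation (A340) over 20 min at 25 °C.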
Turning to `Cl.Cn1c(=O)[nH]c2ncc(-c3cccc(C(=O)NCCCc4ccc(CN)cc4)c3)cc21`, the pIC50 is 5.49.

Regarding `Cn1c(=O)[nH]c2ncc(-c3cccc(C(=O)NCCO)c3)cc21`, the pIC50 is 5.59.

With `Cn1c(=O)[nH]c2ncc(-c3cccc(C(=O)NCc4nc5ccccc5[nH]4)c3)cc21`, the pIC50 was 4.17.

For `Cl.Cn1c(=O)[nH]c2ncc(-c3cccc(C(=O)NCCN)c3)cc21`, the pIC50 is 5.49.

As to `Cn1c(=O)[nH]c2ncc(-c3cccc(C(=O)NCCCc4ccc(C(=O)O)cc4)c3)cc21`, the pIC50 was 5.57.

For the compound `Cl.Cn1c(=O)[nH]c2ncc(-c3cccc(CN)c3)cc21`, the pIC50 is less than 3.70.

With `Cn1c(=O)[nH]c2ncc(-c3cccc(C(=O)NCc4ccccc4)c3)cc21`, the pIC50 was 6.00.

Consider `Cn1c(=O)[nH]c2ncc(-c3cccc(C(=O)NCCCc4ccccc4C(=O)O)c3)cc21`, for which the negative logarithm of the IC50 (pIC50) is 5.70.

Turning to `Cn1c(=O)[nH]c2ncc(-c3cccc(N)c3)cc21`, the pIC50 was 4.20.

As to `Cn1c(=O)[nH]c2ncc(-c3cccc(C(=O)NC(CCc4ccccc4)C(=O)O)c3)cc21` (racemic), the pIC50 is 4.92.

Regarding `CNC(=O)c1cccc(-c2cnc3[nH]c(=O)n(C)c3c2)c1`, the pIC50 is 5.66.

As for `Cn1c(=O)[nH]c2ncc(-c3cccc(C(=O)NCCCc4c[nH]c5ccccc45)c3)cc21`, the negative-log IC50 (pIC50) is 6.70.

Regarding `COC(=O)c1ccccc1CCCNC(=O)c1cccc(-c2cnc3[nH]c(=O)n(C)c3c2)c1`, the pIC50 is 6.43.

As for `Cn1c(=O)[nH]c2ncc(-c3cccc(C(=O)NCCC(=O)O)c3)cc21`, the pIC50 was 5.59.

Consider `Cn1c(=O)[nH]c2ncc(-c3cccc(C(=O)NCC#N)c3)cc21`, for which the negative-log IC50 (pIC50) was 5.68.

On to `Cn1c(=O)[nH]c2ncc(-c3cccc(C#N)c3)cc21`, for which the pIC50 was less than 3.70.

For `Cn1c(=O)[nH]c2ncc(-c3cccc(C(=O)NCCc4ccccc4)c3)cc21`, the pIC50 is 5.54.

For the compound `Cn1c(=O)[nH]c2ncc(-c3cccc(C(=O)NCCc4nc5ccccc5[nH]4)c3)cc21`, the pIC50 is 5.52.

Regarding `Cn1c(=O)[nH]c2ncc(-c3cccc(C(=O)NCCS(=O)(=O)O)c3)cc21`, the pIC50 was 5.89.

On to `Cn1c(=O)[nH]c2ncc(-c3cccc(C(=O)NCC(=O)O)c3)cc21`, for which the negative logarithm of the IC50 (pIC50) was 6.06.

As for `Cn1c(=O)[nH]c2ncc(-c3cccc(C(=O)NCCCC4CCCC4)c3)cc21`, the pIC50 was 6.09.

In the case of `Cn1c(=O)[nH]c2ncc(-c3cccc(C(=O)NCc4ccccn4)c3)cc21`, the negative logarithm of the IC50 (pIC50) was 5.21.

Values taken from ChEMBL document CHEMBL1955766, “Structure guided development of novel thymidine mimetics targeting Pseudomonas aeruginosa thymidylate kinase: from hit to lead generation” (J Med Chem, 2012).
